# Test results: ChEMBL document CHEMBL1156988, “Synthesis and antibacterial studies of binaphthyl-based tripeptoids. Part 1” (2010)
# How the values were obtained:
# [1] = tested on: Enterococcus faecium; experiment: Antibacterial activity against vancomycin-resistant Enterococcus faecium 243 after 24 hrs; settings: Enterococcus faecium, 243, 24 h
# [2] = tested on: Staphylococcus aureus; experiment: Antibacterial activity against Staphylococcus aureus 6538P after 24 hrs; format: functional
# Procedure, shortened: (§1)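 Micro-broth dilution in cation-adjusted Mueller Hinton II broth, inoculum 1 × 10^6 CFU per mL, added to triplicate wells of twofold serially diluted compound. Incubated 24 h at 37 °C. MIC taken as the lowest dilution giving complete growth inhibition.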
# [3] = tested on: Enterococcus faecium; experiment: Antibacterial activity against vancomycin-resistant clinical isolate Enterococcus faecium after 24 hrs; format: functional
# [4] = tested on: Staphylococcus aureus; experiment: Antibacterial activity against methicillin-resistant Staphylococcus aureus ATCC 43300 after 24 hrs; format: functional; settings: ATCC 43300, 24 h
# Procedure, shortened: (§2)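 Broth microdilution in cation-adjusted Mueller Hinton II broth, inoculum 1 × 10^6 CFU/mL. Inoculum was added 1:1 to twofold serial compound dilutions in triplicate wells. Plates were incubated 24 h at 37 °C. MIC was taken as the lowest dilution giving complete growth inhibition. Strains: wild type ATCC 6538P, Mu50 ATCC 700699, MRSA ATCC 43300.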
# [5] = tested on: Enterococcus faecium; experiment: Antibacterial activity against vancomycin sensitive clinical isolate Enterococcus faecium after 24 hrs; format: functional
# [6] = tested on: Enterococcus faecium; experiment: Antibacterial activity against vancomycin-resistant Enterococcus faecium 820 after 24 hrs; settings: Enterococcus faecium, 820, 24 h
# [7] = tested on: Enterococcus faecium; experiment: Antibacterial activity against vancomycin-resistant Enterococcus faecium 987 after 24 hrs; settings: Enterococcus faecium, 987, 24 h
# [8] = tested on: Staphylococcus aureus; experiment: Antibacterial activity against methicillin sensitive Staphylococcus aureus after 24 hrs; format: functional
# Procedure, shortened: as §2
# [9] = tested on: Enterococcus faecium; experiment: Antibacterial activity against vancomycin-resistant Enterococcus faecium 449 after 24 hrs; settings: Enterococcus faecium, 449, 24 h
# [10] = tested on: Staphylococcus epidermidis; experiment: Antibacterial activity against Staphylococcus epidermidis ATCC 700562 after 24 hrs; format: functional; settings: ATCC 700562, 24 h
# Procedure, shortened: as §1
# [11] = tested on: Staphylococcus aureus; experiment: Antibacterial activity against vancomycin intermediate Staphylococcus aureus after 24 hrs; format: functional
# Procedure, shortened: as §2
smiles,measurement,setting,value
CC(C)CCOc1ccc2ccccc2c1-c1c(OCC(=O)N[C@H](CCCCN)C(=O)N[C@@H](CCCNC(=N)N)C(=O)N[C@H](CC(C)C)C(=O)OCc2ccccc2)ccc2ccccc12.Cl.Cl,MIC,[1],15.6 µg/mL
same,MIC,[2],3.9 µg/mL
same,MIC,[3],2 µg/mL
same,MIC,[4],6 µg/mL
same,MIC,[5],16 µg/mL
same,MIC,[6],7.8 µg/mL
same,MIC,[7],15.6 µg/mL
same,MIC,[8],6 µg/mL
same,MIC,[9],15.6 µg/mL
same,MIC,[10],3 µg/mL
same,MIC,[11],6 µg/mL
